# Compound activity as filed in PubChem.
# The list is not random: actives were taken first. Their share in the collection is about 1.3%.
# Hsp70 activator: transcriptional activators of Hsp70. HeLa Hsp70 promoter luciferase reporter, luminescence; scaled: vehicle 0, proteasome-inhibitor control 100%. activation, % at 10 µM. 200,000 tested, 0.04% active. AID 1203;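 active means activation above the mean across all tested compounds plus 3 SD, cutoff set per campaign, cut at about 5.5% in these data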;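 further: 100% = MG132 at 30 µM as the positive control and 0% = DMSO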
# Pf gamet viab: inhibitors of late stage P. falciparum gametocyte viability | P. falciparum stage V gametocytes, ATP luminescence, 24 h | AID 743093 | 150,000 tested, 0.065% active | inhibition, % at 10.9 µM;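 active means inhibition above the mean plus 3 SD of compounds within the control limits, set per campaign, cut at about 38% in these data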;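 further: 0% = DMSO wells and 100% = medium only without gametocytes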
# Wee1 degr inh: inhibitors of human Wee1 degradation; HeLa Luc-Wee1K328M stability, luciferase luminescence; 100% = proteasome inhibitor MG132 effect; reporter increase, % at 5 µM; 220,000 tested, 1.2% active;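 active means activation above the mean of all tested compounds plus 3 SD, set per screening run, cut at about 8.8% in these data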;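 further: cells exposed to compound for 20 h before luminescence read; 0% = DMSO alone and 100% = MG132 at 30 µM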
# Target sequence (P30291 whole entry K328M): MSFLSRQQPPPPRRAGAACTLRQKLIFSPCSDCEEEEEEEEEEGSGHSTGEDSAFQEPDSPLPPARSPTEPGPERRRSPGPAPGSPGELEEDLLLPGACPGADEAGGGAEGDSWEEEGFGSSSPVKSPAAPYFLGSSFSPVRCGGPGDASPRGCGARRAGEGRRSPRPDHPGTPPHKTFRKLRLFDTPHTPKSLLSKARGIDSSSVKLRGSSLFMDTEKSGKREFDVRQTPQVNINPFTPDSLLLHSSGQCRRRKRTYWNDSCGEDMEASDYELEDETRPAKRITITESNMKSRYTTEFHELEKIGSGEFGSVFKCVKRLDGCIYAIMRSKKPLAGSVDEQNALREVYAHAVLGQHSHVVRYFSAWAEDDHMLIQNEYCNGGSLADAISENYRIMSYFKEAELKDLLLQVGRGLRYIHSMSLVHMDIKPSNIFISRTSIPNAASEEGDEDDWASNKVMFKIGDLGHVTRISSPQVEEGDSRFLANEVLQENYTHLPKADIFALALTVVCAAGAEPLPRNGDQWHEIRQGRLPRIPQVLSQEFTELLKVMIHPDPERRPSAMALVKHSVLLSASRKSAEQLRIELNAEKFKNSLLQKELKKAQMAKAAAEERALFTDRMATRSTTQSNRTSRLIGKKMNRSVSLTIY
# Mdm2 ligase inh: blocks human Mdm2 ubiquitin ligase activity; cell-based MDM2 ubiquitination luciferase reporter, 2 h; 0 = plate control, 100 = twice control, blank-subtracted; signal enhancement, % at 5 µM; 210,000 tested, 0.11% active; AID 1230;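 active means signal enhancement of 30% or more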;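 further: luminescence tracks abundance of the self-degrading MDM2-luciferase fusion protein; higher signal means inhibition of MDM2 E3 ligase activity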
#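 test system = mammalian cells stably expressing self-ubiquitinating, self-degrading MDM2 E3–luciferase fusion | quantity = 2000 cells/well | incubation = cell settling 4 h, compound treatment 2 h, both 37 °C | signal = luminescence with SteadyLite reagent, 15 min at room temperature | evaluation = % enhancement relative to plate controls after blank subtraction | benchmarks = plate controls and plate blanks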
# Active calls of the source: *; · = no result given.
SMILES,Hsp70 activator,Pf gamet viab,Wee1 degr inh,Mdm2 ligase inh
CSc1nc2ncc3c(n2n1)CC(C)(C)CC3=O,-0.2,3.9,8.9*,-5.7
CCCOC(=O)c1ccc(NC(=O)Cc2cccs2)cc1,·,2.9,·,·
Cc1ccc2oc(/N=C(\N)NC(=O)C3CC3)nc2c1,·,-18.6,9.3*,-55.6
CC1CCc2sc(C(=O)OC(C)C(=O)Nc3ncc(Cl)cc3Cl)cc2C1 (centres undefined),-0.3,·,10.1*,-16.6
Cc1onc(-c2ccccc2Cl)c1C(=O)O/N=C(\N)c1ccc([N+](=O)[O-])o1,·,4.8,-1.8,-16.3
Cc1ccc(-c2nn(-c3ccccc3)cc2C=O)o1,0.1,-9.1,10.8*,-21.0
O=[N+]([O-])c1ccccc1CNCCO,·,-10.4,·,·
Cc1cc(C)c2c3c(sc2n1)C1(CCSCC1)C(C#N)=C(N)O3,-0.3,·,-2.2,·
Cc1cccc(NC(=O)CN2CCC(NC(=O)C3CCCCC3)CC2)c1C,-0.4,-19.8,-1.1,-7.2
CCOC(=O)CSc1nc2cc3c(cc2cc1C)OCO3,-0.4,38.7*,1.3,-0.1
CC1CCN(c2ccccc2NC(=O)c2ccc(F)cc2)CC1,-0.3,19.1,9.5*,-18.5
COc1ccc(Cl)cc1S(=O)(=O)N1CCCC1=O,-0.3,2.3,10.0*,-9.1
O=C(N/N=C/c1ccc(O)cc1)c1cccc(N/N=C/c2ccc(O)cc2)c1,·,5.2,0.1,-14.8
COc1ccccc1N(C)S(=O)(=O)c1ccc(C(=O)OCC(=O)Nc2cc(C)on2)cc1,-0.2,·,3.0,5.5
Cn1cccc1-c1nc2ccc(NC(=O)c3ccc([N+](=O)[O-])cc3)cc2[nH]1,-0.5,-16.0,0.7,-16.8
CCOC(=O)c1c(CSC(=N)N)n(-c2ccc(C)cc2)c2cc(Br)c(OC(C)=O)cc12,-0.2,3.4,9.4*,-6.7
CC(C)CC(NC(N)=O)C(=O)NCCc1ccc(Cl)cc1 (centres undefined),-0.2,-10.5,10.6*,-13.4
COc1cc(OC)cc(-c2cc3nc(C)c(CCC(=O)NCc4ccccc4)c(C)n3n2)c1,·,38.6*,-0.2,-6.0
COc1ccccc1/C=C/C(=O)c1cc(Br)ccc1OC(=O)c1ccco1,-0.3,·,13.5*,·
COC(=O)c1cc(OC)c(OC)cc1NC(=O)c1cc(C(C)(C)C)oc1C,·,18.4,1.3,-3.9
CCOc1ccccc1N1CCN(CC(=O)NC(C)c2ccccc2)CC1 (centres undefined),·,21.7,·,·
O=C(COC(=O)Cn1cnc2ccccc21)Nc1cc2c(cc1Cl)C(=O)c1ccccc1C2=O,-0.1,24.1,10.7*,-11.1
O=C(Nc1cc(Cl)ccc1O)C1CC(c2ccccc2Cl)=NO1 (centres undefined),·,5.4,·,·
O=C(Nc1ccc(S(=O)(=O)Nc2ncccn2)cc1)c1cnc(Cl)c(Cl)c1,-0.2,9.8,-2.3,-5.5
Clc1ccc(CN=C2Nc3ccccc3CS2)cc1,-0.2,-5.1,8.8*,-1.3
SMILES,Hsp70 activator,Pf gamet viab,Wee1 degr inh,Mdm2 ligase inh
O=C(Nc1nc2ccc(S(=O)(=O)N3CCOCC3)cc2s1)c1cccs1,0.1,-6.3,10.2*,-22.4
CCOC(=O)c1sc2cccc(Cl)c2c1N,-0.5,·,2.5,2.2
Cc1ccccc1NC(=O)C1CCN(C2=NS(=O)(=O)c3ccccc32)CC1,0.0,·,10.3*,-3.1
Cc1sc(NC(=O)COc2ccccc2)c(C#N)c1-c1ccccc1,-0.2,2.4,9.6*,-7.3
CC(C)CCNC(=O)C(c1ccco1)N(CCCO)C(=O)Cn1nnc(-c2ccc(F)cc2)n1 (centres undefined),-0.4,·,1.6,10.1
Cc1cc(C)cc(N2C(=O)CC(Sc3ncn[nH]3)C2=O)c1 (centres undefined),-0.1,-2.3,-0.6,-1.3
CN1CCN(C(=S)c2ccc(-c3cccc([N+](=O)[O-])c3)o2)CC1,·,-4.8,10.3*,-7.5
Clc1ccccc1-c1ncc2ccccn12,-0.1,11.6,8.9*,-2.9
COc1ccc(-n2cc(-c3ccccc3)c3c(NCCCN4CCOCC4)ncnc32)cc1,-0.5,·,8.9*,-17.0
Cc1ccc(-c2nnc(OCc3cccnc3)c3ccccc23)cc1,-0.3,25.8,-1.4,-12.3
O=[N+]([O-])c1cccn2cc(-c3ccc(Br)cc3)nc12,-0.1,3.6,9.8*,7.2
O=C(O)c1cnc(-c2ccccc2)nc1C(F)(F)F,0.2,2.3,11.4*,2.6
C[C@@H]1COC(=O)[C@H](Cc2ccc(F)cc2)CC/C=C\C[C@@H](CC(=O)NCCO)C(=O)N1,·,0.3,·,·
CNCCCOc1ccc(C(C)(C)c2ccccc2)cc1,-0.2,·,-0.3,-7.5
COc1cc(C2C(C#N)=C(N)N(c3ccc(F)cc3)C3=C2S(=O)(=O)CC3)ccc1O (centres undefined),-0.3,19.6,9.6*,-5.1
COc1ccccc1N=c1oc2cc(O)ccc2cc1C(N)=O,0.3,55.6*,-3.3,-47.3
COC(=O)C1=C(C)NC(=S)NC1/C=C/c1ccccc1 (centres undefined),-0.3,5.5,0.9,-20.2
CCOC(=O)N1CCN(C(=O)C2CCC(C(=O)N3CCN(C(=O)OCC)CC3)CC2)CC1 (centres undefined),-0.2,·,9.5*,·
Cc1ccc(NC(=O)Cn2nnc3ccccc32)cc1,-0.1,-1.6,10.4*,-1.6
COc1cc(NC(=S)NCCCN2CCOCC2)cc(OC)c1,-0.3,·,9.6*,-4.9
CSc1ccc(/C=N/N2CCN(Cc3ccccc3)CC2)cc1,-0.4,8.3,1.8,-3.6
O=C(CN1C(=O)c2ccccc2S1(=O)=O)Nc1ccc(S(=O)(=O)N2CCCCC2)cc1,-0.1,25.8,9.1*,-1.2
O=C(NCc1ccc(OC(F)(F)F)cc1)C1CC(c2ccccc2C(F)(F)F)=NO1 (centres undefined),·,-1.2,·,25.1
C/C(CC(=O)Nc1ccc2c(c1)OCO2)=N\NC(=O)c1ccc(N)cc1,·,8.7,9.6*,-12.6
CCOC(=O)N1CCN(C(=O)C2CCCCC2)CC1,0.1,·,-2.1,-0.1
SMILES,Hsp70 activator,Pf gamet viab,Wee1 degr inh,Mdm2 ligase inh
COc1ccccc1Nc1nccc(N(C)C)c1C#N,-0.3,13.8,-1.6,-16.3
COc1ccc(NC(=S)N(CCN(C)C)C(C)c2ccco2)cc1Cl (centres undefined),-0.2,-4.9,1.5,-1.4
COC(=O)C1CCN(C(=O)CSc2nc3ccc(OC)cc3[nH]2)CC1,0.3,-5.3,-1.8,2.1
COc1cc(CCC(=O)Nc2cc(Cl)ccc2N2CCN(C)CC2)cc(OC)c1OC,-0.2,·,9.2*,0.5
COc1ccc(N(CC(=O)Nc2cccc(SC)c2)S(C)(=O)=O)cc1,0.1,·,9.2*,-18.3
Cn1cccc1/C=C1\SC(=S)N(NC(=O)c2ccccc2)C1=O,0.0,2.1,9.0*,3.7
Cc1ccc(-c2cc(C(=O)O)c3cc(Br)ccc3n2)o1,-0.4,·,9.0*,·
CCOC(=O)/C(C#N)=N/Nc1ccccc1C#N,·,1.8,-2.8,2.9
